According to ChEMBL document CHEMBL1123067, “Evaluation of the brain-specific delivery of radioiodinated (iodophenyl)alkyl-substituted amines coupled to a dihydropyridine carrier” (J Med Chem, 1985):

What was measured:
Format in all cases: ADME, organism-based
Rattus norvegicus [1] = test: Distribution of radioactivity in blood tissues of Sprague-Dawley rats after 15 min injecton by intravenously; 0.72-1.03; conditions: in vivo, iv, 0.25 h
Rattus norvegicus [2] = test: Distribution of radioactivity in liver tissues of Sprague-Dawley rats after 15 min injecton by intravenously; 0.81-1.18; conditions: in vivo, iv, 0.25 h
How it was run: (§1)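 Female Sprague-Dawley rats, 10–12 weeks old (170–200 g), fed ad libitum, under ether anaesthesia. Each received 15.1 μCi of the ¹²⁵I-labelled pyridinium conjugate or 10.6 μCi of the dihydropyridine conjugate by lateral tail vein. Dose was in 20% Me2SO/saline with vitamin E (~5 mg/mL), 0.22-μm filtered. Five rats per time point. Tissue activity was read against injected-solution standards as % injected dose/g.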

Rattus norvegicus [3] = test: Distribution of radioactivity in blood tissues of Sprague-Dawley rats after 5 min injecton by intravenously; 1.0-1.24; conditions: in vivo, iv
Rattus norvegicus [4] = test: Distribution of radioactivity in liver tissues of Sprague-Dawley rats after 5 min injecton by intravenously; 1.03-1.31; conditions: in vivo, iv; how it was run: as §1
Rattus norvegicus [5] = test: Distribution of radioactivity in blood tissues of Sprague-Dawley rats after 30 min injecton by intravenously; 0.65-0.83; conditions: in vivo, iv, 0.5 h
Rattus norvegicus [6] = test: Distribution of radioactivity in heart tissues of Sprague-Dawley rats after 15 min injecton by intravenously; 0.68-0.84; conditions: in vivo, iv, 0.25 h
Rattus norvegicus [7] = test: Distribution of radioactivity in brain tissues of Sprague-Dawley rats after 60 min injecton by intravenously; 0.03-0.06; conditions: in vivo, iv, 1 h
Rattus norvegicus [8] = test: Distribution of radioactivity in heart tissues of Sprague-Dawley rats after 60 min injecton by intravenously; 0.58-0.75; conditions: in vivo, iv, 1 h; how it was run: as §1
Rattus norvegicus [9] = test: Distribution of radioactivity in lung tissues of Sprague-Dawley rats after 5 min injecton by intravenously; 0.76-0.91; conditions: in vivo, iv
How it was run: (§2)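 Female Sprague-Dawley rats, 10–12 weeks, 170–200 g, fed ad libitum, five per time point. Agent dissolved in minimal Me2SO, diluted with saline to 20% Me2SO, with vitamin E (~5 mg/mL) added, 0.22-µm filtered. 15.1 or 10.6 µCi (per agent) injected into lateral tail vein under ether. Lungs taken; % injected dose/g against injected-solution standards; mean (range).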

Rattus norvegicus [10] = test: Distribution of radioactivity in kidney tissues of Sprague-Dawley rats after 15 min injecton by intravenously; 0.62-0.92; conditions: in vivo, iv, 0.25 h; how it was run: as §1
Rattus norvegicus [11] = test: Distribution of radioactivity in lung tissues of Sprague-Dawley rats after 60 min injecton by intravenously; 0.5-0.65; conditions: in vivo, iv, 1 h; how it was run: as §2
Rattus norvegicus [12] = test: Distribution of radioactivity in blood tissues of Sprague-Dawley rats after 60 min injecton by intravenously; 0.58-0.77; conditions: in vivo, iv, 1 h
Rattus norvegicus [13] = test: Distribution of radioactivity in brain tissues of Sprague-Dawley rats after 5 min injecton by intravenously; 0.05-0.07; conditions: in vivo, iv
Rattus norvegicus [14] = test: Distribution of radioactivity in liver tissues of Sprague-Dawley rats after 60 min injecton by intravenously; 0.38-0.57; conditions: in vivo, iv, 1 h; how it was run: as §1
Rattus norvegicus [15] = test: Distribution of radioactivity in brain tissues of Sprague-Dawley rats after 15 min injecton by intravenously; 0.03-0.06; conditions: in vivo, iv, 0.25 h
Rattus norvegicus [16] = test: Distribution of radioactivity in kidney tissues of Sprague-Dawley rats after 30 min injecton by intravenously; 0.58-0.73; conditions: in vivo, iv, 0.5 h; how it was run: as §1
Rattus norvegicus [17] = test: Distribution of radioactivity in liver tissues of Sprague-Dawley rats after 30 min injecton by intravenously; 0.54-0.89; conditions: in vivo, iv, 0.5 h; how it was run: as §1
Rattus norvegicus [18] = test: Distribution of radioactivity in kidney tissues of Sprague-Dawley rats after 60 min injecton by intravenously; 0.49-0.57; conditions: in vivo, iv, 1 h; how it was run: as §1
Rattus norvegicus [19] = test: Distribution of radioactivity in lung tissues of Sprague-Dawley rats after 15 min injecton by intravenously; 0.58-0.86; conditions: in vivo, iv, 0.25 h; how it was run: as §2
Rattus norvegicus [20] = test: Distribution of radioactivity in heart tissues of Sprague-Dawley rats after 30 min injecton by intravenously; 0.58-0.82; conditions: in vivo, iv, 0.5 h; how it was run: as §1
Rattus norvegicus [21] = test: Distribution of radioactivity in brain tissues of Sprague-Dawley rats after 30 min injecton by intravenously; 0.03-0.06; conditions: in vivo, iv, 0.5 h
Rattus norvegicus [22] = test: Distribution of radioactivity in heart tissues of Sprague-Dawley rats after 5 min injecton by intravenously; 0.79-0.85; conditions: in vivo, iv; how it was run: as §1
Rattus norvegicus [23] = test: Distribution of radioactivity in lung tissues of Sprague-Dawley rats after 30 min injecton by intravenously; 0.54-0.7; conditions: in vivo, iv, 0.5 h; how it was run: as §2
Rattus norvegicus [24] = test: Distribution of radioactivity in kidney tissues of Sprague-Dawley rats after 5 min injecton by intravenously; 1.73-2.64; conditions: in vivo, iv; how it was run: as §1
Rattus norvegicus [25] = test: Distribution of radioactivity in heart tissues of Sprague-Dawley rats after 15 min injection by intravenously; value ranges from 2.24-2.58; conditions: in vivo, iv, 0.25 h
Rattus norvegicus [26] = test: Distribution of radioactivity in blood tissues of Sprague-Dawley rats after 60 min injection by intravenously; value ranges from 0.28-0.37; conditions: in vivo, iv, 1 h
Rattus norvegicus [27] = test: Distribution of radioactivity in blood tissues of Sprague-Dawley rats after 30 min injection by intravenously; value ranges from 0.35-0.4; conditions: in vivo, iv, 0.5 h
Rattus norvegicus [28] = test: Distribution of radioactivity in blood tissues of Sprague-Dawley rats after 15 min injection by intravenously; value ranges from 0.31-0.4; conditions: in vivo, iv, 0.25 h
Rattus norvegicus [29] = test: Distribution of radioactivity in liver tissues of Sprague-Dawley rats after 15 min injection by intravenously; value ranges from 1.23-1.78; conditions: in vivo, iv, 0.25 h; how it was run: as §1
Rattus norvegicus [30] = test: Distribution of radioactivity in liver tissues of Sprague-Dawley rats after 60 min injection by intravenously; value ranges from 0.47-1.17; conditions: in vivo, iv, 1 h; how it was run: as §1
Rattus norvegicus [31] = test: Distribution of radioactivity in kidney tissues of Sprague-Dawley rats after 15 min injection by intravenously; value ranges from 1.42-1.82; conditions: in vivo, iv, 0.25 h; how it was run: as §1
Rattus norvegicus [32] = test: Distribution of radioactivity in kidney tissues of Sprague-Dawley rats after 60 min injection by intravenously; value ranges from 0.89-1.19; conditions: in vivo, iv, 1 h; how it was run: as §1
Rattus norvegicus [33] = test: Distribution of radioactivity in heart tissues of Sprague-Dawley rats after 60 min injection by intravenously; value ranges from 1.68-2.23; conditions: in vivo, iv, 1 h; how it was run: as §1
Rattus norvegicus [34] = test: Distribution of radioactivity in kidney tissues of Sprague-Dawley rats after 30 min injection by intravenously; value ranges from 1.14-1.4; conditions: in vivo, iv, 0.5 h; how it was run: as §1
Rattus norvegicus [35] = test: Distribution of radioactivity in lung tissues of Sprague-Dawley rats after 60 min injection by intravenously; value ranges from 2.11-3.79; conditions: in vivo, iv, 1 h; how it was run: as §2
Rattus norvegicus [36] = test: Distribution of radioactivity in liver tissues of Sprague-Dawley rats after 30 min injection by intravenously; value ranges from 1.06-1.29; conditions: in vivo, iv, 0.5 h; how it was run: as §1
[37] = Brain to blood ratio in Sprague-Dawley rats after 15 min injection by intravenously; conditions: rat, brain and blood, iv
How it was run: (§3)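 Female Sprague-Dawley rats, 10–12 weeks old (170–200 g), fed ad libitum. The ¹²⁵I-labelled agent was dissolved in minimal Me2SO, diluted with saline to a final 20% Me2SO, filtered (0.22 μm), and injected into a lateral tail vein under ether anaesthesia. Tissues were counted against samples of the injected solution and expressed as % injected dose/g (mean, range). Brain/blood ratio is from the means.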

Rattus norvegicus [38] = test: Distribution of radioactivity in liver tissues of Sprague-Dawley rats after 5 min injection by intravenously; value ranges from 1.06-2.71; conditions: in vivo, iv; how it was run: as §1
Rattus norvegicus [39] = test: Distribution of radioactivity in lung tissues of Sprague-Dawley rats after 30 min injection by intravenously; value ranges from 2.26-2.89; conditions: in vivo, iv, 0.5 h; how it was run: as §2
[40] = Brain to blood ratio in Sprague-Dawley rats after 30 min injection by intravenously; conditions: rat, brain and blood, iv; how it was run: as §3
Rattus norvegicus [41] = test: Distribution of radioactivity in brain tissues of Sprague-Dawley rats after 30 min injection by intravenously; value ranges from 0.81-1.26; conditions: in vivo, iv, 0.5 h
[42] = Brain to blood ratio in Sprague-Dawley rats after 60 min injection by intravenously; conditions: rat, brain and blood, iv; how it was run: as §3
[43] = Brain to blood ratio in Sprague-Dawley rats after 5 min injection by intravenously; conditions: rat, brain and blood, iv; how it was run: as §3
Rattus norvegicus [44] = test: Distribution of radioactivity in brain tissues of Sprague-Dawley rats after 15 min injection by intravenously; value ranges from 1.05-1.25; conditions: in vivo, iv, 0.25 h
Rattus norvegicus [45] = test: Distribution of radioactivity in lung tissues of Sprague-Dawley rats after 5 min injection by intravenously; value ranges from 3.62-7.08; conditions: in vivo, iv; how it was run: as §2
Rattus norvegicus [46] = test: Distribution of radioactivity in heart tissues of Sprague-Dawley rats after 30 min injection by intravenously; value ranges from 1.96-2.46; conditions: in vivo, iv, 0.5 h
Rattus norvegicus [47] = test: Distribution of radioactivity in kidney tissues of Sprague-Dawley rats after 5 min injection by intravenously; value ranges from 1.64-3.43; conditions: in vivo, iv; how it was run: as §1
Rattus norvegicus [48] = test: Distribution of radioactivity in brain tissues of Sprague-Dawley rats after 5 min injection by intravenously; value ranges from 0.97-2.17; conditions: in vivo, iv
Rattus norvegicus [49] = test: Distribution of radioactivity in brain tissues of Sprague-Dawley rats after 60 min injection by intravenously; value ranges from 0.76-1.42; conditions: in vivo, iv, 1 h
Rattus norvegicus [50] = test: Distribution of radioactivity in blood tissues of Sprague-Dawley rats after 5 min injection by intravenously; value ranges from 0.28-0.46; conditions: in vivo, iv
Rattus norvegicus [51] = test: Distribution of radioactivity in heart tissues of Sprague-Dawley rats after 5 min injection by intravenously; value ranges from 2.36-3.96; conditions: in vivo, iv; how it was run: as §1
Rattus norvegicus [52] = test: Distribution of radioactivity in lung tissues of Sprague-Dawley rats after 15 min injection by intravenously; value ranges from 3.10-3.77; conditions: in vivo, iv, 0.25 h; how it was run: as §2

C[n+]1cccc(C(=O)Nc2ccc([125I])cc2)c1.[I-]
Distribution (Rattus norvegicus [1]): 0.87% | Distribution (Rattus norvegicus [2]): 1.04% | Distribution (Rattus norvegicus [3]): 1.11% | Distribution (Rattus norvegicus [4]): 1.18% | Distribution (Rattus norvegicus [5]): 0.75% | Distribution (Rattus norvegicus [6]): 0.76% | Distribution (Rattus norvegicus [7]): 0.04% | Distribution (Rattus norvegicus [8]): 0.67% | Distribution (Rattus norvegicus [9]): 0.84% | Distribution (Rattus norvegicus [10]): 0.74% | Distribution (Rattus norvegicus [11]): 0.57% | Distribution (Rattus norvegicus [12]): 0.67% | Distribution (Rattus norvegicus [13]): 0.06% | Distribution (Rattus norvegicus [14]): 0.49% | Distribution (Rattus norvegicus [15]): 0.05% | Distribution (Rattus norvegicus [16]): 0.65% | Distribution (Rattus norvegicus [17]): 0.71% | Distribution (Rattus norvegicus [18]): 0.53% | Distribution (Rattus norvegicus [19]): 0.72% | Distribution (Rattus norvegicus [20]): 0.68% | Distribution (Rattus norvegicus [21]): 0.04% | Distribution (Rattus norvegicus [22]): 0.83% | Distribution (Rattus norvegicus [23]): 0.62% | Distribution (Rattus norvegicus [24]): 2.1%

CN1C=CCC(C(=O)Nc2ccc([125I])cc2)=C1
Distribution (Rattus norvegicus [25]): 2.43% | Distribution (Rattus norvegicus [26]): 0.31% | Distribution (Rattus norvegicus [27]): 0.38% | Distribution (Rattus norvegicus [28]): 0.35% | Distribution (Rattus norvegicus [29]): 1.56% | Distribution (Rattus norvegicus [30]): 0.82% | Distribution (Rattus norvegicus [31]): 1.56% | Distribution (Rattus norvegicus [32]): 1.07% | Distribution (Rattus norvegicus [33]): 1.88% | Distribution (Rattus norvegicus [34]): 1.23% | Distribution (Rattus norvegicus [35]): 2.77% | Distribution (Rattus norvegicus [36]): 1.18% | Kp at 0.25 h [37]: 3.29 | Distribution (Rattus norvegicus [38]): 1.65% | Distribution (Rattus norvegicus [39]): 2.43% | Kp at 0.5 h [40]: 2.66 | Distribution (Rattus norvegicus [41]): 1.01% | Kp at 1 h [42]: 3.6 | Kp at 5 min [43]: 3.87 | Distribution (Rattus norvegicus [44]): 1.16% | Distribution (Rattus norvegicus [45]): 4.61% | Distribution (Rattus norvegicus [46]): 2.18% | Distribution (Rattus norvegicus [47]): 2.36% | Distribution (Rattus norvegicus [48]): 1.14% | Distribution (Rattus norvegicus [49]): 1.12% | Distribution (Rattus norvegicus [50]): 0.37% | Distribution (Rattus norvegicus [51]): 2.86% | Distribution (Rattus norvegicus [52]): 3.3%
